Screening results deposited in PubChem BioAssay by SRMLSC.
HCT116 bCat-KO = primary screen for growth suppressors in beta-catenin knockout HCT116 cells (colon tumor, human); viability, % at 10 µM; AID 818, 2007; HCT116 beta-catenin knockout viability, CellTiter-Glo, 60 h; active compounds read low; hit rate 1.5% among 140,000;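 active = viability at or under a set limit, the compound median less 4 SD, cut at about 6% in these data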;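 also: 0% = Hyamine 1622 control at 20 µM and 100% = untreated cell control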
H69AR growth 86K = proliferation blockers of H69AR lung cancer cells, primary screen, cell-based, human, 86K library; AID 598, 2007; H69AR lung tumor viability, ATP luminescence, 72 h; active compounds read low; viability, % at 10 µM; hit rate 6% among 85,000;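 active = viability at or below 40%; inactive = viability above 40%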;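 also: multidrug resistant small cell line overexpressing MRP-1 efflux transporter; 100% = mean luminescence of untreated control wells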
Lung fibro prol = antiproliferative effect on LL 47 fibroblasts – human, LL 47 cells, CellTiter-Glo luminescence, primary screen; LL 47 human lung fibroblast viability, ATP luminescence; active compounds read low; viability, % at 10 µM; hit rate 1.1% among 85,000; AID 719, 2007;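 active = viability at or below 50% in the single dose screen; inactive = viability above 50%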;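 also: compound exposure lasted 72 h before the ATP readout; 100% = median luminescence of untreated cell-only wells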
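test system = LL 47 human lung fibroblasts | amount = 1,150 fibroblasts seeded per well | medium = 15% FBS in IMEM | times = overnight cell rest, 72 h compound treatment at 37 °C | measured by = CellTiter-Glo luminescence measuring cellular ATP | read-out = viability percentage against median untreated-cell control | benchmarks = cell-only wells, no compound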
HCT116 PTEN-null = growth suppression of PTEN-null HCT116, primary screen, cell-based, CellTiter-Glo | viability, % at 10 µM | AID 827, 2007 | hit rate 1.2% among 140,000 | HCT116 PTEN-null viability, 60 h; active compounds read low;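 active = viability at or below a set limit, 4 SD under the median of all tested compounds, cut at about 3.7% in these data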;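 also: PTEN knockout HCT116 line with beta catenin targeted HCT116 as companion control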
HUVEC inhibit = inhibitors of HUVEC proliferation, primary screen, cell-based, 384-well. CellTiter-Glo luminescence, 72 h; active compounds read low. viability, % at 10 µM (by protocol). hit rate 1.1% among 86,000. AID 648, 2007;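 active = viability at or below 30%; inactive = viability above 30%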;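 also: 100% = median luminescence of DMSO-only cell control wells on each plate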
An asterisk follows results filed as active; . = no result given. Only a selection was taken, and hits are over-represented in it overall.

SMILES | HCT116 bCat-KO | H69AR growth 86K | Lung fibro prol | HCT116 PTEN-null | HUVEC inhibit
Clc1cccc(/C=N/Nc2ncnc3ccccc23)c1 | 2.8* | . | . | 7.4 | .
C=CCc1c(OC)ccc2ccc(=O)oc12 | 97.2 | . | . | 102.2 | .
CC(C)C(=O)NC(c1ccccc1)c1cc([N+](=O)[O-])c2cccnc2c1O (configuration not stated) | 4.1* | . | . | 7.0 | .
C#CC[N+](C)(C)CCCCCCCCCCCC | 1.4* | . | . | 1.7* | .
Cc1ccc(S(=O)(=O)/N=C2/C=C(Sc3ncn[nH]3)C(=O)c3ccccc32)cc1 | 31.2 | . | . | 66.8 | .
O=C(Nc1ncc(Cc2ccccc2)s1)C1COc2ccccc2O1 (configuration not stated) | 81.0 | 66.0 | 95.2 | 78.6 | 96.1
CC1CN(C(=O)c2ccccc2)C(=Nc2cccc(S(=O)(=O)N(C)C)c2)S1 (configuration not stated) | 84.9 | . | . | 96.1 | .
COc1ccc(C(=O)c2no[n+]([O-])c2C(=O)c2ccc(OC)cc2)cc1 | 94.8 | . | . | 87.1 | .
Cc1cc(C)n(-c2nc(SCCN(C)C)c3c4c(sc3n2)COC(C)(C)C4)n1 | 1.9* | . | . | 3.3* | .
Cc1cc(NC(=O)c2ccc3nc(-c4ccccc4)c(-c4ccccc4)nc3c2)no1 | 50.9 | 16.2* | 17.6* | 51.1 | 48.7
O=C1CCCC2=C1C1c3ccccc3C(=O)N1c1ccc(C(=O)c3ccccc3)cc1N2 (configuration not stated) | 39.7 | 20.8* | 106.6 | 28.9 | 49.5
N#CC1=C2SCC(O)(c3ccccc3)N2C(=O)CC1c1ccccc1 (configuration not stated) | 19.9 | 24.4* | 46.8* | 23.4 | 39.7
Cn1cccc1/C=C1\SC(=O)N(c2ccc(O)cc2)C1=O | 102.0 | . | . | 104.6 | .
O=C(CN1C(=O)C2C3c4ccccc4C(c4ccccc43)C2C1=O)Nc1cccc(C(=O)O)c1 (configuration not stated) | 97.7 | . | . | 100.4 | .
COc1cccc(C2=NOC(C(=O)Nc3cc(C)nn3-c3ccccc3)C2)c1OC (configuration not stated) | 56.7 | 32.4* | 90.3 | 53.5 | 75.5
COc1cc2c(cc1NC(=O)CSc1nnc(Cc3cccs3)n1C)oc1ccccc12 | 87.2 | 3.9* | 94.2 | 95.1 | 57.7
O=C(COC(=O)CCC1CCCC1)Nc1ccc(Cl)cc1F | 87.7 | . | . | 90.6 | .
COc1ccc(NC(=O)NCCCN2CCN(c3cc(C)ccc3C)CC2)cc1 | 1.4* | 61.4 | 89.9 | 1.4* | 73.0
Cn1c(=O)[nH]c(=O)c2c1ncn2CCCc1ccccc1 | 118.6 | 99.1 | 94.4 | 101.2 | 93.7
CCn1ncc(Br)c1C(=O)Nc1ccc(C(=O)OC(C)C)cc1 | 97.1 | 100.4 | 110.3 | 91.3 | 103.6
CCNc1ccc(C(=O)OCC)cc1NC(=O)c1cccc(S(=O)(=O)N(C)c2ccccc2)c1 | 72.2 | . | . | 67.4 | .
COc1ccc(C)cc1C(=O)CCC(=O)Nc1ccccc1N1CCOCC1 | 1.2* | 81.2 | 90.8 | 1.2* | 109.8
CSc1nsc(SCc2ccc(F)cc2)n1 | 96.9 | 30.3* | . | 110.3 | 109.9
O=C(c1cc(C2CC2)nc2ccc(Br)cc12)N1N=C(C(F)F)CC1(O)C(F)F (configuration not stated) | 19.4 | 16.7* | 54.0 | 5.9 | 28.6*
Oc1ccc(Nc2nc(N3CCCC3)c3ccccc3n2)cc1 | 2.0* | 0.7* | 2.5* | 1.8* | 47.5
SMILES | HCT116 bCat-KO | H69AR growth 86K | Lung fibro prol | HCT116 PTEN-null | HUVEC inhibit
COc1cc(C(=O)Nc2cc(C)ccn2)cc(OC)c1OC | 90.2 | 79.2 | 104.1 | 95.9 | 94.1
CCN(CC)c1ccc(NC(=O)c2cc(OC)cc(OC)c2)c(C)c1 | 11.6 | 24.7* | 55.7 | 12.3 | 33.2
O=S(=O)(CC(CN1CCCC1)N1CCCC1)c1ccc2ccccc2c1 (configuration not stated) | 1.9* | 1.9* | 3.5* | 2.1* | 18.4*
COc1cccc(C2C(C(=O)c3sc(C)nc3C)=C(O)C(=O)N2CCN(C)C)c1OC (configuration not stated) | . | 99.1 | 103.9 | . | 96.5
O=C(Nc1cccc2ccccc12)c1ccc(Br)o1 | 99.0 | 81.6 | 107.0 | 97.4 | 90.8
Cc1onc(-c2ccccc2)c1C(=O)NC(=S)Nc1sc2c(c1C#N)CCCC2 | 93.3 | . | . | 97.7 | .
Cc1c(C(=O)NCC2CCCO2)cccc1[N+](=O)[O-] (configuration not stated) | 86.7 | . | . | 94.7 | .
CC1Cc2ccccc2N1C(=O)CO/N=C/c1ccc(OC(F)F)cc1 (configuration not stated) | 103.4 | . | . | 93.0 | .
CCCCCOC(=O)Cn1c(=O)c2c(nc(N3CCOCC3)n2C)n(C)c1=O | 86.8 | 35.3* | 96.4 | 84.5 | 93.9
O=C(Nc1cccc(F)c1)c1c(F)c(F)c(F)c(F)c1F | 48.0 | 67.0 | 88.4 | 54.2 | 88.8
